Activity calls are given as the source filed them. No cut-off for these calls is given here.
The compounds below were run on L1210 (assay: Cytotoxicity against mouse L1210 cells after 48 hrs by […] assay). Conditions: L1210, 48 h.
Assay type: functional, cell-based
In short: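 L1210 cells grown in RPMI 1640 plus 10% fetal calf serum, 2 mM L-glutamine, penicillin/streptomycin, 10 mM HEPES (pH 7.4); exposed 48 h to nine serial drug dilutions in triplicate; microculture tetrazolium read-out; IC50 = concentration halving optical density versus untreated controls; mean of 2 independent experiments.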
With `CC(=O)O[C@H]1c2c(ccc3ccc(=O)oc23)OC(C)(C)[C@H]1OC(C)=O` (racemic) the IC50 was > 100 µM.
Compound `CC1(C)Oc2ccc3ccc(=O)oc3c2[C@H](OC(=O)c2ccccc2)[C@H]1Br` (racemic) has an IC50 of 10.3 µM.
`CC(=O)O[C@@H]1c2cc3ccc(=O)oc3cc2OC(C)(C)[C@@H]1OC(C)=O` (racemic) was tested, and the IC50 was > 100 µM.
For `CC1(C)CC(OC(=O)NCCCl)c2c(ccc3ccc(=O)oc23)O1` (racemic), the IC50 was 67.2 µM.
With `CC(=O)OC1CC(C)(C)Oc2cc3oc(=O)ccc3cc21` (racemic) the IC50 was 5 µM.
`CC1(C)CC(OC(=O)c2ccccc2)c2cc3ccc(=O)oc3cc2O1` (racemic) showed an IC50 of 90.1 µM.
`CC(=O)O[C@H]1c2c(ccc3ccc(=O)oc23)OC(C)(C)[C@@H]1Br` (racemic) was tested, and the IC50 was 60.3 µM.
In the case of `CC1(C)Oc2cc3oc(=O)ccc3cc2[C@@H](O)[C@@H]1Br` (racemic), the IC50 is reported as > 100 µM.
With `CC1(C)Oc2ccc3ccc(=O)oc3c2[C@H](O)[C@H]1Br` (racemic) the IC50 was > 100 µM.
`CC1(C)CC(O)c2cc3ccc(=O)oc3cc2O1` (racemic) gave an IC50 of 6.5 µM.
Work on `CC1(C)Oc2cc3oc(=O)ccc3cc2[C@@H](OC(=O)c2ccccc2)[C@@H]1Br` (racemic) yielded an IC50 of 36.5 µM.
Compound `CC1(C)CC(O)c2c(ccc3ccc(=O)oc23)O1` (racemic) has an IC50 of 0.9 µM.
For `CC1(C)Oc2cc3oc(=O)ccc3cc2[C@@H](O)[C@H]1O` (racemic), the IC50 was > 100 µM.
In the case of `CC(=O)O[C@@H]1c2cc3ccc(=O)oc3cc2OC(C)(C)[C@H]1Br` (racemic), the IC50 is reported as > 100 µM.
`CC(=O)OC1CC(C)(C)Oc2ccc3ccc(=O)oc3c21` (racemic) was tested, and the IC50 was 24.7 µM.
For `CC1(C)Oc2ccc3ccc(=O)oc3c2[C@H](O)[C@@H]1O` (racemic), the IC50 was > 100 µM.
Work on `CC1(C)CC(OC(=O)c2ccccc2)c2c(ccc3ccc(=O)oc23)O1` (racemic) yielded an IC50 of 30.9 µM.

What follows are compounds tested on L1210 (assay: Cell cycle arrest in mouse L1210 cells by accumulation at G1 phase after 21 hrs by flow cytometry). Conditions: not given.
Assay type: functional, cell-based
With `CC(=O)OC1CC(C)(C)Oc2cc3oc(=O)ccc3cc21` (racemic) the Activity was “inactive”.
With `CC1(C)CC(O)c2cc3ccc(=O)oc3cc2O1` (racemic) the Activity was “inactive”.
`CC1(C)CC(O)c2c(ccc3ccc(=O)oc23)O1` (racemic) was tested, and the Activity was “inactive”.
